The values that follow come from ChEMBL document CHEMBL1121372, “Synthesis and antihypertensive activity of 5-amino-2-pyridinecarboxylic acid derivatives” (1980).

Assay [1] has as its system Canis familiaris. Nature of the assay: Antihypertensive activity in unanesthetized renal hypertensive dogs measured as mean Blood Pressure at 100 mg per kg dose after peroral administration on day 3. The format is functional, Canis lupus familiaris. The settings on record: route oral. The gist of the method: (§1)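 Renal hypertensive dogs, unanesthetized. Test compound given orally once daily as a solid in a gelatin capsule. Blood pressure was taken at 1.5, 3, 6 and 24 h after each daily dose. Activity is the maximum change in mean blood pressure or heart rate over each daily session. Values are mean ± SE, with significance marked at p < 0.05.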

Assay [2] deals with Rattus norvegicus. Kind of assay: The compound was tested for antihypertensive effect in spontaneously hypertensive rat (SHR), expressed as fall in blood pressure (BP) at 100 mg/kg dose given orally. The settings on record: route oral. It is filed as functional. The gist of the method: (§2)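 Male SHR, about 16 weeks old, with systolic pressure above 150 mmHg, held in restraint cages. Tail-cuff occlusion was raised to 250 mmHg and then lowered, after 1 h acclimation and at least 3 baseline readings. Dosing was by daily gavage in 3% cornstarch/5% PEG-400/Tween 80 for 2 or 4 days, with 4–6 rats per drug. Readings at 1, 2, 3 and 24 h; peak fall reported.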

Assay [3] has as its system Canis familiaris. Kind of assay: Antihypertensive activity in unanesthetized renal hypertensive dogs measured as Heart Rate (HR) (beats/min) at 100 mg per kg dose after peroral administration on day 3. It is filed as functional, Canis lupus familiaris. The note with it: route oral. An outline of the steps: as §1
In assay [4] the test system is Canis familiaris. Nature of the assay: Antihypertensive activity in unanesthetized renal hypertensive dogs measured as mean Blood Pressure at 100 mg per kg dose after peroral administration on day 2((p<0.05). It is filed as functional, Canis lupus familiaris. The note with it: route oral. The gist of the method: as §1
The test system of assay [5] is Canis familiaris. Nature of the assay: Antihypertensive activity in unanesthetized renal hypertensive dogs measured as mean Blood Pressure at 100 mg per kg dose after peroral administration on day1. More on the design: unit not given beside the values. It is filed as functional, Canis lupus familiaris. The note with it: route oral. An outline of the steps:
as §1

Assay [6] deals with Canis familiaris. Kind of assay: Antihypertensive activity in unanesthetized renal hypertensive dogs measured as Heart Rate (HR) (beats/min) at 100 mg per kg dose after peroral administration on day 2. The format is functional, Canis lupus familiaris. The note with it: route oral. The gist of the method:
as §1

The test system of assay [7] is Canis familiaris. Nature of the assay: Antihypertensive activity in unanesthetized renal hypertensive dogs measured as Heart Rate (HR) (beats/min) at 100 mg per kg dose after peroral administration on day1. The format is functional, Canis lupus familiaris. The settings on record: route oral. The gist of the method: as §1
Assay [8] relates to Rattus norvegicus. Nature of the assay: The compound was tested for antihypertensive effect in spontaneously hypertensive rat (SHR), expressed as fall in blood pressure (BP) at 10 mg/kg dose given orally. It is filed as functional. The settings on record: route oral.
Assay [9] relates to Rattus norvegicus. Nature of the assay: The compound was tested for antihypertensive effect in spontaneously hypertensive rat (SHR), expressed as fall in blood pressure (BP) at 25 mg/kg dose given orally. The format is functional. The settings on record: route oral. The gist of the method:
as §2

Assay [10] relates to Rattus norvegicus. Kind of assay: Antihypertensive effect in spontaneously hypertensive rat (SHR), expressed as fall in blood pressure (BP) at 50 mg/kg dose given orally. It is filed as functional. The settings on record: route oral. An outline of the steps: as §2
In assay [11] the test system is Canis familiaris. Kind of assay: Antihypertensive activity in unanesthetized renal hypertensive dogs measured as Heart Rate (HR) (beats/min) at 100 mg per kg dose after peroral administration on day1 (p<0.05). The format is functional, Canis lupus familiaris. The settings on record: route oral. An outline of the steps:
as §1

The subject of assay [12] is Canis familiaris. Kind of assay: Antihypertensive activity in unanesthetized renal hypertensive dogs measured as mean Blood Pressure at 100 mg per kg dose after peroral administration on day 4. It is filed as functional, Canis lupus familiaris. The note with it: route oral. An outline of the steps:
as §1

For assay [13], the system named is Canis familiaris. Kind of assay: Antihypertensive activity in unanesthetized renal hypertensive dogs measured as Heart Rate (HR) (beats/min) at 100 mg per kg dose after peroral administration on day 3 p<0.05. The format is functional, Canis lupus familiaris. The note with it: route oral. The gist of the method:
as §1

Assay [14] concerns Canis familiaris. Nature of the assay: Antihypertensive activity in unanesthetized renal hypertensive dogs measured as mean Blood Pressure at 100 mg per kg dose after peroral administration on day 2. The settings on record: route oral. The format is functional, Canis lupus familiaris. The gist of the method: as §1
In assay [15] the test system is Canis familiaris. Nature of the assay: Antihypertensive activity in unanesthetized renal hypertensive dogs measured as Heart Rate (HR) (beats/min) at 100 mg per kg dose after peroral administration on day 4. The note with it: route oral. It is filed as functional, Canis lupus familiaris. The gist of the method: as §1
Assay [16] has as its system Rattus norvegicus. Kind of assay: The compound was tested for antihypertensive effect in spontaneously hypertensive rat (SHR), expressed as fall in blood pressure (BP) at 50 mg/kg dose given orally; (3/3 dead). It is filed as functional.

With `O=C(O)c1ccc(NCc2cccc(Cl)c2)cn1`, the MBP in the assay with Canis familiaris [1] is -4; in the assay on Canis familiaris [4] it was -9; in the assay on Canis familiaris [5] it was -15. In the assay on Rattus norvegicus [2], this compound came in with a BP above 60 mmHg. Also, the HR in the assay on Canis familiaris [3] and in the assay on Canis familiaris [6] was 11 each time. In addition, the “Maximum change in heart rate” value with Canis familiaris [7] amounted to 16.
For `O=C(O)c1ccc(NCc2ccccc2)cn1`, the BP with Rattus norvegicus [8] is listed as above 40 mmHg; with Rattus norvegicus [9] it was above 60 mmHg; in the assay on Rattus norvegicus [10], above 80 mmHg. Besides, the MBP with Canis familiaris [1] was -13; in the assay with Canis familiaris [12] it was -6; in the assay with Canis familiaris [14] it was -14; with Canis familiaris [5], -32. Further, the HR was 74 in the assay with Canis familiaris [11], 52 in the assay on Canis familiaris [13], 61 with Canis familiaris [6] and 48 in the assay with Canis familiaris [15].
On to `O=C(O)c1ccc(NCC2CCCCC2)cn1`, for which the BP in the assay with Rattus norvegicus [16] is on record as above 20 mmHg.
